Experimental data taken from article PMC7114206 (Antiviral Research, 2008).
Converted amounts (≈) assume the structure as drawn. “And” between values parts separate entries of the source, which are not always exact repeats. Equal entries are not always repeated. Where two headings read alike, the source gives them in different places. Each block holds one compound with its values, some of them ahead of it.

Columns and labels:
[1] = Cytotoxicity SRB assay in Vero cells; format: cell-based, african green monkey; conditions: african green monkey, CC50, concentration required to reduce cell growth by 50%, 48 h
How it was run: (§1)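 Vero cells seeded at 2 × 10^4/well and grown 1 day, then given medium with serially diluted test compound for 48 h. After PBS wash, cells fixed with cold 70% acetone (30 min, −20 °C), dried and stained 30 min with 0.4% SRB in 1% acetic acid. Dye solubilised in 10 mM Tris and read at A540 (ref 620 nm). CC50 read graphically from % of control curves.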

[2] = tested on: porcine epidemic diarrhea virus; assay: Antiviral activity against PEDV, CPE reduction by SRB method in Vero cells; format: cell-based, porcine epidemic diarrhea virus (PEDV CV 777)
Vero cells = assay: Cytotoxicity SRB assay in Vero cells; format: cell-based, african green monkey
How it was run: as §1

[3] = tested on: membrane (M) gene of PEDV; assay: RT-PCR analysis of PEDV replication; format: cell-based, porcine epidemic diarrhea virus; conditions: 10 μg/mL; RNA extracted 24 and 48 h after infection
PEDV = assay: Time-of-addition effect on PEDV replication in Vero cells; format: cell-based, porcine epidemic diarrhea virus
How it was run: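 Vero cells seeded at 2 × 10^4/well and grown 1 day, then PBS-washed. […] After 2 days, SRB CPE-reduction read-out expressed as inhibition rate; mean ± S.D. of three independent experiments.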

ST cells = assay: Cytotoxicity SRB assay in ST cells; format: cell-based, pig; conditions: for Cytotoxicity: highest concentrations tested
How it was run: (§2)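 ST pig testis cells kept in MEM with 10% FBS and 0.01% antibiotic-antimycotic. SRB staining gives cell growth. CC50 is the concentration reducing cell growth by 50%, in μg/mL. Values are means of three independent experiments run in triplicate ± S.D.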

TGEV = assay: Antiviral activity against TGEV in ST cells; format: cell-based, transmissible gastroenteritis virus
PRCV = assay: Antiviral activity against PRCV in ST cells; format: cell-based, porcine respiratory coronavirus
How it was run: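 PRCV (ATCC VR-2384) grown on ST pig testis cells kept in MEM with 10% FBS and 0.01% antibiotic-antimycotic. Read-out is SRB-based reduction of virus-induced CPE. IC50 is the concentration giving 50% inhibition of CPE, in μg/mL. TI = CC50/IC50. Values are means of three independent experiments run in triplicate ± S.D.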

[4] = Cytotoxicity SRB assay in ST cells; format: cell-based, pig; conditions: pig
How it was run: as §2

[5] = interferon-α in units, listed as interferon-α

Compound: O=c1cc(-c2ccc(O)cc2)oc2cc(O)cc(O)c12 [Apigenin]
CC50 at 48 h [1]: > 50 µg/mL
IC50, concentration required to inhibit virus-induced CPE by 50% ([2]; SRB, 2 days): 0.1 ± 0.1 µg/mL (≈ 0.37 µM)
IC50, concentration required to inhibit virus-induced CPE by 50% ([2]; SRB, 2 days, listed as apigenin): less than 12 μg/mL

Compound: O.Oc1cc(O)c2c(c1)O[C@H](c1ccc(O)c(O)c1)[C@@H](O)C2 [Catechin]
CC50, concentration required to reduce cell growth by 50% (Vero cells; 48 h): >100 µg/mL
TI, therapeutic index = CC50/IC50 [2]: >9.0
IC50, concentration required to inhibit virus-induced CPE by 50% ([2]; SRB, 2 days): 11.1 ± 7.1 µg/mL
IC50, concentration required to inhibit virus-induced CPE by 50% ([2]; SRB, 2 days, listed as catechin): less than 12 μg/mL

Compound: O=c1ccc2ccccc2o1 [Coumarin]
TI, therapeutic index = CC50/IC50 [2]: 4.8

Compound: O=c1cc(-c2ccc(O)c(O)c2)oc2cc(O)cc(O)c12 [Luteolin]
CC50 at 48 h [1]: 6.7 µg/mL (≈ 23.4 µM)
IC50, concentration required to inhibit virus-induced CPE by 50% ([2]; SRB, 2 days): 0.2 ± 0.2 µg/mL (≈ 0.699 µM)
IC50, concentration required to inhibit virus-induced CPE by 50% ([2]; SRB, 2 days, listed as luteolin): less than 12 μg/mL

IC50 (TGEV; TGEV in ST cells): 63.31 ± 1.07 µg/mL (≈ 141 µM)
IC50 (PRCV; PRCV in ST cells): 59.76 ± 5.70 µg/mL (≈ 133 µM)
Compound: C[C@@H]1O[C@@H](Oc2cc(O)c3c(=O)c(O)c(-c4ccc(O)c(O)c4)oc3c2)[C@H](O)[C@H](O)[C@H]1O [Q7R, quercetin 7-rhamnoside]
Intensity of the RT-PCR product band of PEDV [3]: decreased the intensity of the product band of PEDV at 24 and 48 h after infection
Inhibition rate (time of addition) (PEDV; 10 μg/mL added at 0, 1, 2 and 4 h after virus inoculation, SRB after 2 days): higher than 85%
CC50 (ST cells): >100 µg/mL
Cytotoxicity (ST cells): did not exhibit any cytotoxicity at the highest concentrations tested
CC50, concentration required to reduce cell growth by 50% (Vero cells; 48 h): >100 µg/mL
TI, therapeutic index = CC50/IC50 (TGEV; TGEV in ST cells): >1.58
TI, therapeutic index = CC50/IC50 (PRCV; PRCV in ST cells): >1.67
TI, therapeutic index = CC50/IC50 [2]: 7142 and > 7142.86
IC50, concentration required to inhibit virus-induced CPE by 50% ([2]; SRB, 2 days): 0.014 ± 0.005 µg/mL (≈ 0.0312 µM)
TI, therapeutic index = CC50/IC50 ([2]; listed as Quercetin 7-rhanmoside): >7142.86

Compound: O=c1c(O)c(-c2ccc(O)c(O)c2)oc2cc(O)cc(O)c12 [Quercetin]
CC50 at 48 h [1]: 365 µg/mL (≈ 1210 µM)
TI, therapeutic index = CC50/IC50 [2]: 214.8

IC50 (TGEV; Alphacoronavirus 1): 55.1 ± 0.8 µg/mL (≈ 226 µM)
IC50 (PRCV; Alphacoronavirus 1): 61.6 ± 1.91 µg/mL (≈ 252 µM)
Compound: NC(=O)c1ncn([C@@H]2O[C@H](CO)[C@@H](O)[C@H]2O)n1 [Ribavirin]
Intensity of the RT-PCR product band of PEDV [3]: did not decrease the intensity of the product band of PEDV at 48 h after infection
inhibition at 10 µg/mL (PEDV; Porcine epidemic diarrhea virus, Vero, read-out: Inhibition rate (time of addition)): < 50%
CC50 at 48 h [4]: > 100 µg/mL
Cytotoxicity (ST cells): did not exhibit any cytotoxicity at the highest concentrations tested
CC50 at 48 h [1]: 423 µg/mL (≈ 1730 µM)
TI, therapeutic index = CC50/IC50 (PRCV; PRCV in ST cells): >1.62
TI, therapeutic index = CC50/IC50 [2]: 103.2

Compound: Interferon-α
CC50, concentration required to reduce cell growth by 50% (Vero cells; interferon-α in units): >100 unit
CC50, concentration required to reduce cell growth by 50% (Vero cells; [5]): > 100 unit
TI, therapeutic index = CC50/IC50 [2]: >192.3
IC50, concentration required to inhibit virus-induced CPE by 50% ([2]; interferon-α in units): 0.52 ± 0.5 unit
IC50, concentration required to inhibit virus-induced CPE by 50% [2, 5]: 0.52 unit
TI, therapeutic index = CC50/IC50 ([2]; listed as interferon-α): > 192.3

Compound: Tannic acid
TI, therapeutic index = CC50/IC50 [2]: 9.2
